Data set [1] is described as follows: Stability of stock and working standard solutions at refrigerated conditions. To be noted: for stability of stock solutions (1 mg mL^−1): refrigerator (8 °C), at least one month, DMSO/acetonitrile; for Recovery (%): 30 days at 8 °C. Format: physicochemical. An outline of the steps: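 Stocks were made at 1 mg mL−1: analyte dissolved in 1 mL DMSO, made up with acetonitrile. They were held refrigerated at 8 °C. Working solutions were diluted in acetonitrile to 5–500 ng mL−1, with internal standard at 200 ng mL−1.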

The nature of data set [2]: Stability studies of DUV in human plasma samples. Format: in vitro ADME. A digest of the protocol:
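Blank human plasma was spiked at 15, 150 and 400 ng mL−1 with internal standard at 200 ng mL−1. Exposures: ~48 h in the autosampler, ~6 h at room temperature, three −80 °C/room-temperature freeze–thaw cycles, or 60 days at −80 °C. Samples were precipitated with an equal volume of mobile phase, vortexed, spun, filtered and run by C18 UPLC-ESI-MRM. Mean of 3.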

A short description of data set [3]: Pharmacokinetic study in rats after single oral dose of DUV. Format: in vivo, Wistar rat. A digest of the protocol:
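Male Wistar rats (250 ± 30 g), acclimatised 7 days and fasted 12 h with free water, got one oral gavage dose of 25 mg kg−1 in 1% DMSO/saline. About 300 µL heparinised blood was drawn predose and at 0.25–12 h. Plasma was spun at 4500 rpm, 4 °C, 30 min, stored at −20 °C, then quantified by UPLC-ESI-MS/MS. Non-compartmental analysis, 5 rats.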

Where [4] appears, read: male, Wistar, rat, plasma, po, 25 mg/kg.
[5] abbreviates: rat plasma, single oral 25 mg kg^−1, mean of 5.

On to `Cc1cc(Nc2ncc(Cl)c(Nc3ccccc3S(=O)(=O)C(C)C)n2)c(OC(C)C)cc1C1CCNCC1` [CRB, Ceritinib], for which the “stability of stock solutions (1 mg mL^−1)” value in data set [1] was “stable”.

Consider `C[C@H](Nc1ncnc2nc[nH]c12)c1cc2cccc(Cl)c2c(=O)n1-c1ccccc1` [DUV, 8-chloro-2-phenyl-3-[(1S)-1-(7H-purin-6-ylamino)ethyl]isoquinolin-1-one], for which the “Recovery (%)” value in data set [2] (60 days at −80 °C, spiked conc. 5 ng mL^−1, mean of 3) is on record as 101.51%; in data set [2] (60 days at −80 °C, spiked conc. 15 ng mL^−1, mean of 3), 99.84%; in data set [2] (60 days at −80 °C, spiked conc. 150 ng mL^−1, mean of 3) it was 101.19%; in data set [2] (60 days at −80 °C, spiked conc. 400 ng mL^−1, mean of 3), 99.87%; in data set [2] (Autosampler (48 h), spiked conc. 5 ng mL^−1, mean of 3), 100.12%; in data set [2] (Autosampler (48 h), spiked conc. 15 ng mL^−1, mean of 3), 95.89%. Further, the “Recovery (%)” value in data set [2] (Autosampler (48 h), spiked conc. 150 ng mL^−1, mean of 3) is on record as 98.42%; in data set [2] (Autosampler (48 h), spiked conc. 400 ng mL^−1, mean of 3), 103.28%; in data set [2] (Bench top (6 h), room temperature, spiked conc. 5 ng mL^−1, mean of 3) it was 99.52%; in data set [2] (Bench top (6 h), room temperature, spiked conc. 15 ng mL^−1, mean of 3), 100.21%; in data set [2] (Bench top (6 h), room temperature, spiked conc. 150 ng mL^−1, mean of 3), 101.43%; in data set [2] (Bench top (6 h), room temperature, spiked conc. 400 ng mL^−1, mean of 3), 99.26%. The “Recovery (%)” value in data set [1] (spiked conc. 5 ng mL^−1, mean of 3) is listed as 96.94%; in data set [1] (spiked conc. 15 ng mL^−1, mean of 3), 103.24%; in data set [1] (spiked conc. 150 ng mL^−1, mean of 3) it was 101.02%; in data set [1] (spiked conc. 400 ng mL^−1, mean of 3) it was 96.27%. The “time stable under autosampler storage settings” value in data set [2] (autosampler storage settings) is at least 48 h. Besides, the recovery in data set [2] (human, human plasma (spiked QC samples)) lay in the range of 95.9 to 103%. Moreover, the “time stable in plasma samples on the bench” value in data set [2] (room temperature, bench) is reported as “at least 6 hours”. In addition, the “stability during freeze–thaw cycles” value in data set [2] (three freeze–thaw cycles) is “stable”. The “stability at long-term storage” value in data set [2] (−80 °C for 60 days) was “stable”. Besides, the “stability of stock and working standard solutions” value in data set [1] (30 days at refrigerated conditions (8 °C)) is “stable”. Moreover, the “stability of stock solutions (1 mg mL^−1)” value in data set [1] is reported as “stable”. In addition, the Cmax in data set [3] (setting [4]) is 3800 ng/mL. In data set [3] (setting [4]), this compound displayed a mean residence time MRT of 1.04 h. For the same compound, the Tmax in data set [3] (setting [4]) is 1.83 h. This compound gave a half-life in data set [3] (setting [4]) of 0.72 h. For the same compound, the k el in data set [3] (setting [4]) was 0.000269 s⁻¹. For the same compound, the “Area under curve ration (AUC0–t/AUC0–∞)” value in data set [3] (setting [5]) was 95.69%. The “Clearance (CL)” value in data set [3] (setting [5]) amounted to 14.2 mL/min/kg. Further, the “Elimination half-life time (t1/2)” value in data set [3] (setting [5]) was 0.72 h⁻¹. Besides, in data set [3] (setting [5]), the “Volume of distribution (Vd)” value is 0.88 L/kg.

Usually Cmax stands for the peak of the concentration-time curve. By MRT is commonly meant a mean duration of stay, worked out from the concentration-time curve. One may read the Tmax as the time at which the peak concentration occurs. As usually defined, the half-life is how long it takes for the measured level to halve.

For the origin of these results see paper PMC9999367 (RSC Advances, 2023).
